Results: ChEMBL document CHEMBL3259675, “Novel N-substituted sophoridinol derivatives as anticancer agents” (Eur J Med Chem, 2014)
pIC50: −log10 of the molar value.

What was measured:
HepG2 [1] = experiment: Antiproliferative activity against human HepG2 cells assessed as growth inhibition at 10 ug/ml after 48 hrs by MTT assay; type: functional; conditions: HepG2, 48 h
In short: (§1)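 Cell lines from ATCC, grown in MEM-EBSS with 10% FBS and 1% penicillin-streptomycin at 37 °C, 5% CO2. Seeded at 4000 cells/well, left 24 h, then exposed to a concentration series for 48 h. Growth read by MTT. Percent inhibition was computed at each concentration and IC50 derived from it. Triplicate determinations, reported as mean SD.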

HepG2 [2] = experiment: Antiproliferative activity against human HepG2 cells assessed as growth inhibition after 48 hrs by MTT assay; type: functional, cell-based; conditions: HepG2, 48 h; in short: as §1
HCT-116 = experiment: Antiproliferative activity against human HCT116 cells assessed as growth inhibition after 48 hrs by MTT assay; type: functional, cell-based; conditions: HCT-116, 48 h; in short: as §1
NCI-H1299 = experiment: Antiproliferative activity against human NCI-H1299 cells assessed as growth inhibition after 48 hrs by MTT assay; type: functional, cell-based; conditions: NCI-H1299, 48 h; in short: as §1
[3] = Antiproliferative activity against human U87 cells assessed as growth inhibition after 48 hrs by MTT assay; type: functional, cell-based, U-87MG ATCC; conditions: U-87 MG; in short: as §1
MCF7 = experiment: Antiproliferative activity against human MCF7 cells assessed as growth inhibition after 48 hrs by MTT assay; type: functional, cell-based; conditions: MCF7, 48 h; in short: as §1
KB = experiment: Antiproliferative activity against human KB cells assessed as growth inhibition after 48 hrs by MTT assay; type: functional, cell-based; in short: as §1
Mus musculus [4] = experiment: Toxicity in mouse at 250 to 1000 mg/kg, ig; type: organism-based; set-up: dose 250-1000 mg/kg, route intragastric; conditions: in vivo, po
In short: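 Single-dose toxicity in mice: compound given intragastrically at 250, 500 or 1000 mg/kg, with deaths monitored.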

Mus musculus [5] = experiment: Toxicity in mouse assessed as body weight at 250 to 1000 mg/kg, ig; type: organism-based; set-up: dose 250-1000 mg/kg, route intragastric; conditions: in vivo, po
HepG2 [6] = experiment: Cell cycle arrest in human HepG2 cells assessed as accumulation at G0/G1 phase at 2.5 ug/ml after 24 hrs by FACS flow cytometric analysis (reference value: 2 %); type: functional; conditions: HepG2, 24 h
In short: (§2)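 HepG2 cells exposed to 0, 2.5, 5 or 10 µg/ml for 24 h, then harvested. Fixed in 70% ethanol and held at −20 °C. Cell-cycle distribution determined by flow cytometry, with untreated cells as control.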

HepG2 [7] = experiment: Cell cycle arrest in human HepG2 cells assessed as accumulation at G0/G1 phase at 5 ug/ml after 24 hrs by FACS flow cytometric analysis (reference value: 2 %); type: functional; conditions: HepG2, 24 h; in short: as §2
HepG2 [8] = experiment: Cell cycle arrest in human HepG2 cells assessed as accumulation at G0/G1 phase at 10 ug/ml after 24 hrs by FACS flow cytometric analysis (reference value: 2 %); type: functional; conditions: HepG2, 24 h; in short: as §2

pIC50 (HepG2 [2]): 5.39 | pIC50 (HCT-116): 5.34 | pIC50 (NCI-H1299): 5.39 | pIC50 (MCF7): 4.70 | pIC50 (KB): 5.21
Structure (SMILES): COC(=O)CCC[C@@H]1[C@H]2CCCN3CCC[C@H](CN1Cc1ccc(Cl)cc1)[C@@H]23
inhibition at 10 µg/mL (HepG2 [1]): 97.6% | pIC50 [3]: 4.90 | Activity (Mus musculus [4]): Non-toxic | Activity (Mus musculus [5]): Non-toxic | inhibition at 2.5 µg/mL (HepG2 [6]): 6.3% | inhibition at 5 µg/mL (HepG2 [7]): 11.8% | inhibition at 10 µg/mL (HepG2 [8]): 8.5%
